The subject of one data set is SH-SY5Y. Nature of the data set: Inhibition of APP levels in human SH-SY5Y cells transfected with pCAX FLAG APP and pRK5-EGFP-Tau P301L plasmids at 1 uM after 24 hrs by Western blot analysis. In kind it is functional, cell-based. The method in brief: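 SH-SY5Y or Neuro-2a cells cotransfected 24 h with pCAX APP695 and pRK5-EGFP-Tau P301L, then treated 24 h at 1 µM. 20 µg lysate protein immunoblotted for APP and phospho-tau Ser396/Ser404. Mean ± STD of three independent experiments; Student's t-test.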
In general terms: Immunoblotting shows a protein as a band on a membrane.

Data set [1] deals with T1, Protein deacetylase HDAC6 (Homo sapiens) (UniProt Q9UBN7).
T1 sequence (whole entry): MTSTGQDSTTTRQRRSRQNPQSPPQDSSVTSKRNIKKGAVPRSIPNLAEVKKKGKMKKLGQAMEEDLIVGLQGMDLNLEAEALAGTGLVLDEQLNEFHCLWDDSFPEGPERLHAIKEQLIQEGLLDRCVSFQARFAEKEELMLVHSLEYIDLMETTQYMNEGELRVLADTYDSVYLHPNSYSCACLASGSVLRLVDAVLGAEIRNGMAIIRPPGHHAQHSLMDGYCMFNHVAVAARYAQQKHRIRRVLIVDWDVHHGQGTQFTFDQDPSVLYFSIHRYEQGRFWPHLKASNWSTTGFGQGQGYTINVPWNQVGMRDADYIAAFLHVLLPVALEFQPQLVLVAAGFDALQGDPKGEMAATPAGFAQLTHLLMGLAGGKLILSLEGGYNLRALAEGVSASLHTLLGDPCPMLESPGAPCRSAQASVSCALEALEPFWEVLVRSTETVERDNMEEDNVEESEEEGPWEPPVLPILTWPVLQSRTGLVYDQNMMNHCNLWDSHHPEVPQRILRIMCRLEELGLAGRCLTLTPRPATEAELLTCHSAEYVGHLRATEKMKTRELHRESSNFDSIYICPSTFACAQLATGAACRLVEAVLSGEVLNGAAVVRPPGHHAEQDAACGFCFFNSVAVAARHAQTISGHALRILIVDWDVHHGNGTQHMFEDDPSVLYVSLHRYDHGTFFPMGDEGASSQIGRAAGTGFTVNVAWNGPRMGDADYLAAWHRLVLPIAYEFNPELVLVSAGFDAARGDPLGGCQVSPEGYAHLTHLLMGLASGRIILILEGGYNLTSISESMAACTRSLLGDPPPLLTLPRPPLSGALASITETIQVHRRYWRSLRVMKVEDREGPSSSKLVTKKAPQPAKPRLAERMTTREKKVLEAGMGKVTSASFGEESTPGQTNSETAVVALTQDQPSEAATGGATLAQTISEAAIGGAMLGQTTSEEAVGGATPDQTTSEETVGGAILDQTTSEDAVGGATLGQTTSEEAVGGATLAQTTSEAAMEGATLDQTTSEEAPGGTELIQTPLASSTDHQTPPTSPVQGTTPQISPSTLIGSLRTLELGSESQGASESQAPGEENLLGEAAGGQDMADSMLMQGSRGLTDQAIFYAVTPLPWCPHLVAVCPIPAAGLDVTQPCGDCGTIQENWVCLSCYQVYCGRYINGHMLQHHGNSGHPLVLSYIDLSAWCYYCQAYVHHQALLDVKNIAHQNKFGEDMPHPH
Briefly: Inhibition of HDAC6 in human SH-SY5Y cells transfected with pCAX FLAG APP and pRK5-EGFP-Tau P301L plasmids assessed as suppression of phosphorylated tau P301L mutant-induced apoptosis by measuring accumulation at sub-G1 phase at 0.1 uM after 24 hrs by propidium iodide staining-based flow cytometry (reference value: 22.01%). In kind it is cell-based. Also on record: scale not given: the % may be the effect or the level left. (A flow cytometer gives signals particle by particle.)

The test system of another data set is Rattus norvegicus. Nature of the data set: In vivo inhibition of HDAC6 in Wistar rat brain hippocampal CA1 region assessed as downregulation of scopolamine-mediated increase in Tau phosphorylation at Ser396/Ser404 residues by immunohistochemical analysis. It is filed as functional, organism-based. In a few lines:
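Male Wistar rats, 7 weeks old, dosed orally at 25 mg/kg in 1% carboxymethyl cellulose/0.5% Tween 80 once daily. Scopolamine 1 mg/kg i.p. 90 min before test trial (controls excluded). Morris water maze (hidden platform escape latency), elevated plus maze (started at open-arm end, time to closed arm), then CA1 phospho-tau Ser396/Ser404 immunohistochemistry.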

Data set [2] is described as follows: Drug uptake in Sprague-Dawley rat brain at 50 mg/kg, po after 1 hr by HPLC-MS/MS analysis. It is filed as ADME, organism-based. The note with it: read-out: Drug uptake.
The test system of data set [3] is Mus musculus. Nature of the data set: Toxicity in Balb/c mouse assessed as increase in body weight at 100 to 1000 mg/kg/day, ip administered for 6 days followed by 1 week recovery. It is filed as organism-based. The note with it: in vivo. In a few lines: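 Male Balb/c mice given 100, 500 or 1000 mg/kg/day i.p. for 6 days, then 1 week recovery; six vehicle-injected mice as controls. Body weight and survival recorded daily.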

Data set [4] relates to Mus musculus. Nature of the data set: In vivo inhibition of HDAC6 in 3xTg-AD transgenic mouse brain hippocampal CA1 region assessed as downregulation of […] expression of beta-amyloid at 50 mg/kg, po administered daily for 3 months by Western blot analysis. In kind it is functional, organism-based.
For data set [5], the system named is Mus musculus. Nature of the data set: In vivo inhibition of HDAC6 in scopolamine-treated 3xTg-AD transgenic mouse brain hippocampal CA1 region assessed as increase in acetyl-alpha-tubulin level at 50 mg/kg, po by Western blot analysis. It is filed as functional, organism-based. In a few lines: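 Female 3xTg-AD mice, fed standard diet to 6 months of age, then dosed orally at 50 or 100 mg/kg once daily for three months. Brains removed; hippocampal tissue lysates immunoblotted for acetyl-α-tubulin and phospho-tau Ser396 and Ser404. Mean ± STD; one-way ANOVA.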

In data set [6] the target is T1, Protein deacetylase HDAC6 (Homo sapiens). Nature of the data set: Inhibition of HDAC6 in human SH-SY5Y cells transfected with pCAX FLAG APP and pRK5-EGFP-Tau P301L plasmids assessed as inhibition of amyloid beta (1 to 40)-induced Tau P301L mutant phosphorylation at 1 uM after 24 hrs by Western blot analysis.

SMILES strings stand for the structures. Activity calls are given as the source filed them. No cut-off for these calls is given here.

Take `COc1ccc(C(=O)c2ccc3c(ccn3Cc3ccc(C(=O)NO)cc3)c2)cc1`: the inhibition result (in the data set on SH-SY5Y; in the data set on Rattus norvegicus; with Mus musculus [4]; with Mus musculus [5]; in data set [6]) was “Active” throughout. Besides, the Activity in data set [1] was 13.5%; in the data set on Mus musculus [3], “Non-Toxic”. Moreover, the concentration at 1 h in data set [2] stood at 10.4 ng/g.

These data come from ChEMBL document CHEMBL4196108, “5-Aroylindoles Act as Selective Histone Deacetylase 6 Inhibitors Ameliorating Alzheimer's Disease Phenotypes” (J Med Chem, 2018).
